B1: tRNA (parent)
chain: GUUCCGUUGGCGUAAUGGUAACGCGUCUCCCUCCUAAGGAGAAGACUGCGGGUUCGAGUCCCGUACGGAACG

Variants at the floor of the assay were thinned out.

This passage reports yeast fitness results from the RNAGym collection of RNA variant scans (doi:10.1126/science.aae0568).

The variants in the data set derive from B1. The data set can be described thus: yeast fitness relative to wild type (ratio to wild type); higher = fitter; tRNA-Arg(CCU), competitive growth, 37 C, YPD. In short, it runs like this: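 Genotype frequency changes were the basis for Darwinian fitness relative to wild type. The frequencies came from 100-nucleotide paired-end sequencing of gene amplicons from the start population and each end population of pooled yeast strains with tRNA-Arg(CCU) gene variants at the native locus. Competition ran in YPD at 37°C for 24 hours in six replicates, genotypes needed ≥ 100 starting reads, and estimates < 0.5 were set to 0.5.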
Turning to A14G C29G C31U, the yeast fitness was 0.6.

As for A14G G25A G44C, the yeast fitness came out at 0.782.

In the case of A14G C49G A69U, the yeast fitness was 0.566.

Turning to A14C G25C U47A G63C, the yeast fitness worked out at 0.678.

Consider A14G G17A G23A U28G, for which the yeast fitness is at most 0.5.

Turning to A14G C24A C31U A40U, the yeast fitness is at most 0.5.

Take A14G C29U G39A: the yeast fitness is 0.574.

Consider A14G C31U A42G C62U A69C, for which the yeast fitness was at most 0.5.

On to A14C G17C G18A G23C A57C, for which the yeast fitness is at most 0.5.

As to A14G C22U C29A, the yeast fitness was at most 0.5.

Consider A14G A15C A69C A70G, for which the yeast fitness worked out at 0.618.

For the variant A14G G41C C55A, the yeast fitness is at most 0.5.

Turning to A14G G48A C66U, the yeast fitness is 0.645.

Regarding A14G A42G G51C, the yeast fitness is at most 0.5.

On to A14G A40G U47C, for which the yeast fitness was determined as 0.551.

As for A14G C22G U26C C31G, the yeast fitness came to 0.615.

Turning to A14G A15C U26A G48C C49U U59C, the yeast fitness was at most 0.5.

For the variant A14G G23A U47C, the yeast fitness was at most 0.5.

With A14G A45C G58A, the yeast fitness came to 0.622.

As to A14G A15U G25C C49U, the yeast fitness turned out to be 0.619.

Take A14G C34G A65U C66A: the yeast fitness was at most 0.5.

A14G A36U A37C C49A U53G: the yeast fitness was at most 0.5.

Turning to A14G U16A U47C, the yeast fitness was 0.812.

For A14C U26C U54C C55G C61A, the yeast fitness is at most 0.5.

A14G A40U C46G G50C A57U: the yeast fitness was at most 0.5.

Turning to A14G A20C C60U, the yeast fitness is at most 0.5.

As to A14G C24U C55A G63C, the yeast fitness is at most 0.5.

As for A14G A45C, the yeast fitness is 0.718.

In the case of A14G C27G, the yeast fitness was 0.562.

On to A14G A15U U32G C34G U47C G63C, for which the yeast fitness is at most 0.5.

On to A14G C24G, for which the yeast fitness came out at 0.597.

For A14G A21G G67A, the yeast fitness was found to be 0.63.

As for A14G U16A, the yeast fitness is 0.886.

As for A14G U19A C27G G44A C46G C55G C66A, the yeast fitness is at most 0.5.

Take A14G U19G C27G C34A A42U: the yeast fitness was at most 0.5.

As for A14G G25A C30A A70C, the yeast fitness was at most 0.5.

For the variant A14C C62G, the yeast fitness was determined as 0.599.

As to A14G G41A A69C, the yeast fitness is at most 0.5.

For the variant A14G A20C C30U C66U, the yeast fitness is at most 0.5.

For the variant A14G A15G U32A, the yeast fitness was at most 0.5.

Consider A14C U16A A21C G56A, for which the yeast fitness is at most 0.5.

For A14G C34G A45U, the yeast fitness was at most 0.5.

As to A14C G18A C22G C49A U59C A69G, the yeast fitness was at most 0.5.

With A14G A57C C62U, the yeast fitness was at most 0.5.

In the case of A14G C30U C46A, the yeast fitness was 0.763.

In the case of A14G U19A A20G A40U C61G, the yeast fitness turned out to be 0.515.

Consider A14G C24U G48C C66A, for which the yeast fitness is at most 0.5.

Regarding A14G C27A U54G, the yeast fitness was at most 0.5.

With A14G G25A A36U G50A C62G, the yeast fitness is at most 0.5.

For the variant A14G C29G A37G C46U C66G, the yeast fitness is at most 0.5.

As for A14G U16A C33A U59C, the yeast fitness is at most 0.5.

For A14G A42G C46G A57G, the yeast fitness was at most 0.5.

In the case of A14G A21C A36C A43U G67U, the yeast fitness was at most 0.5.

In the case of A14C G25A C29G C46G C61A, the yeast fitness was determined as 0.569.

On to A14G C27G C30U C31G, for which the yeast fitness was 0.76.

As to A14G C29G, the yeast fitness turned out to be 0.564.

A14G G17A G44C A65U: the yeast fitness is at most 0.5.

As to A14C G18A C22G A57U C61G, the yeast fitness is at most 0.5.

In the case of A14G G63A, the yeast fitness was 0.756.

On to A14C U28G, for which the yeast fitness came out at 0.625.

For A14C U28C, the yeast fitness worked out at 0.606.

Consider A14G A21U C62G, for which the yeast fitness is at most 0.5.

In the case of A14G A69U A70C, the yeast fitness was 0.726.

Regarding A14C U28A U59G A65U, the yeast fitness was at most 0.5.

As for A14G G56C, the yeast fitness was found to be 0.611.

Consider A14G G67U, for which the yeast fitness is 0.776.

As for A14G C31G A57C A65C, the yeast fitness is at most 0.5.

As to A14G G17C A36C G48A C49G G51A A70C, the yeast fitness is at most 0.5.

Consider A14C G25C G48A, for which the yeast fitness was determined as 0.608.

As for A14G C22G, the yeast fitness turned out to be 0.806.

With A14G G18C C29G U54C, the yeast fitness is at most 0.5.

In the case of A14G G23C C29G G63C C66G, the yeast fitness was at most 0.5.

On to A14G A15G A37U C55U, for which the yeast fitness is at most 0.5.

Consider A14C G18A G67U, for which the yeast fitness was at most 0.5.

Take A14G C24U A57G: the yeast fitness was 0.639.

On to A14G G18A U26A G50A, for which the yeast fitness is at most 0.5.

As to A14G A20U A36U G51C G52C C60U G67A, the yeast fitness was at most 0.5.

For the variant A14G G18C A21U C29G G67A, the yeast fitness was at most 0.5.

Consider A14G U26C G48A, for which the yeast fitness is 0.661.

On to A14G G41C, for which the yeast fitness is 0.917.

Regarding A14G C34U G52A C66U A70U, the yeast fitness is at most 0.5.

On to A14G C46U G50C C55U A57U C62G A70U, for which the yeast fitness stood at 0.54.

On to A14G C34G G63C G67C, for which the yeast fitness is at most 0.5.
